pIC50: −log10 of the molar value. ≈ marks a conversion by molar mass, not a printed value.
What was measured:
[1] = test system: Enterococcus faecium; assay: Minimum inhibitory concentration measured against Enterococcus faecium; type: functional
[2] = test system: Moraxella catarrhalis; assay: Minimum inhibitory concentration measured against Moraxella catarrhalis; type: functional
[3] = test system: Staphylococcus epidermidis; assay: Minimum inhibitory concentration measured against Staphylococcus epidermidis; type: functional
[4] = test system: Streptococcus pneumoniae; assay: Minimum inhibitory concentration measured against Streptococcus pneumoniae; type: functional
[5] = test system: Staphylococcus aureus; assay: Minimum inhibitory concentration measured against Staphylococcus aureus; type: functional
[6] = species on record: Rattus norvegicus; assay: Inhibition of mitochondrial protein synthesis (MPS) in rat heart mitochondria; type: functional
How it was run: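 Rat heart mitochondria were incubated at 1 mg/mL protein (Bradford) in buffer with translation components (ADP, amino acids). Incorporation of S35 methionine was followed for 1 h at 30 °C, then quenched with cold 5% TCA/5 mM methionine. Triplicate aliquots were filtered, washed and counted. Compounds were tested at 6–7 concentrations, ≤1% organic. IC50 came from the linear portion of the percent-of-control curve, as the mean of ≥2 experiments.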

[7] = biological target: T1, Amine oxidase [flavin-containing] B (Rattus norvegicus, UniProt P19643); assay: Inhibition of Monoamine oxidase B in rat primary hepatocytes; type: cell-based, Hepatocyte
T1 sequence (P19643 whole entry): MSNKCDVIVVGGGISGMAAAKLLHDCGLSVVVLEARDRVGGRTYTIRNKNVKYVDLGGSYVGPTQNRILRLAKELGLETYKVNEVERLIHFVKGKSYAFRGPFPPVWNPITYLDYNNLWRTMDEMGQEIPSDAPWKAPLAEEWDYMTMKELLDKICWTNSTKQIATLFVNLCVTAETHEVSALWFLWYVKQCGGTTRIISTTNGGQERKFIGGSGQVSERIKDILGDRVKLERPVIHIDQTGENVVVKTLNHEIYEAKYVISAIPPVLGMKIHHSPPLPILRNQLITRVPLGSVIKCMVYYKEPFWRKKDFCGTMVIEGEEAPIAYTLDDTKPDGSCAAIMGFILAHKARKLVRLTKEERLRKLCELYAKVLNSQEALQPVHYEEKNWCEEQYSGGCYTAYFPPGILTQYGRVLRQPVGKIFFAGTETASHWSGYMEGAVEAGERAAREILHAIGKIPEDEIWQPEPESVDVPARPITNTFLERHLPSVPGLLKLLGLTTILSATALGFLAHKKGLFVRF

[8] = biological target: T1, Amine oxidase [flavin-containing] B; assay: Compound was evaluated for inhibition of Mono aminoxidase B in rat primary hepatocytes; type: cell-based, Hepatocyte

With `CC(=O)NC[C@H]1CN(c2ccc(/C=C(\Br)c3ccc(C(C)=O)cc3)c(F)c2)C(=O)O1` the MIC [1] was 32 µg/mL (≈ 67.3 µM), the MIC [2] was 128 µg/mL (≈ 269 µM) and the MIC [3] was 64 µg/mL (≈ 135 µM). For the same compound, the MIC [4] was 1 µg/mL (≈ 2.1 µM) and the MIC [5] was 64 µg/mL (≈ 135 µM).

`CC(=O)NC[C@H]1CN(c2ccc(/C=C(\F)c3nnn(C)n3)c(F)c2)C(=O)O1` was tested, and the pIC50 [6] was 5.31, the pIC50 [7] was less than 3.52 and the MIC [1] was 4 µg/mL (≈ 10.6 µM). It also gave an MIC [2] of 32 µg/mL (≈ 84.6 µM), an MIC [3] of 1 µg/mL (≈ 2.64 µM) and an MIC [4] of 2 µg/mL (≈ 5.29 µM). It also gave an MIC [5] of 8 µg/mL (≈ 21.1 µM).

Work on `CC(=O)NC[C@H]1CN(c2ccc(/C=C(\F)c3nccs3)c(F)c2)C(=O)O1` yielded a pIC50 [7] greater than 5.03, an MIC [1] of 2 µg/mL (≈ 5.27 µM) and an MIC [2] of 8 µg/mL (≈ 21.1 µM). For the same compound, the MIC [3] was 2 µg/mL (≈ 5.27 µM), the MIC [4] was 2 µg/mL (≈ 5.27 µM) and the MIC [5] was 2 µg/mL (≈ 5.27 µM).

Work on `CC(=O)NC[C@H]1CN(c2ccc(/C=C(\Br)c3cccc(N)c3)c(F)c2)C(=O)O1` yielded an MIC [1] of 2 µg/mL (≈ 4.46 µM), an MIC [2] of 8 µg/mL (≈ 17.8 µM) and an MIC [3] of 1 µg/mL (≈ 2.23 µM). It also gave an MIC [4] of 2 µg/mL (≈ 4.46 µM) and an MIC [5] of 2 µg/mL (≈ 4.46 µM).

Compound `CC(=O)NC[C@H]1CN(c2ccc(/C=C(\Br)c3ccc(C#N)cc3)c(F)c2)C(=O)O1` has a pIC50 [6] of 4.12, a pIC50 [7] of less than 3.82 and an MIC [1] of 2 µg/mL (≈ 4.36 µM). It also gave an MIC [2] greater than 128 µg/mL, an MIC [3] of 1 µg/mL (≈ 2.18 µM) and an MIC [4] of 0.5 µg/mL (≈ 1.09 µM). For the same compound, the MIC [5] was 4 µg/mL (≈ 8.73 µM).

Work on `CC(=O)NC[C@H]1CN(c2ccc(/C=C(\Br)c3ccccc3C#N)c(F)c2)C(=O)O1` yielded a pIC50 [6] of 4.44, a pIC50 [7] of less than 3.82 and an MIC [1] of 4 µg/mL (≈ 8.73 µM). It also gave an MIC [2] of 128 µg/mL (≈ 279 µM), an MIC [3] of 4 µg/mL (≈ 8.73 µM) and an MIC [4] of 2 µg/mL (≈ 4.36 µM). The MIC [5] was 16 µg/mL (≈ 34.9 µM).

Work on `CC(=O)NC[C@H]1CN(c2ccc(/C=C(\F)c3cccc(C(C)=O)c3)c(F)c2)C(=O)O1` yielded a pIC50 [6] of 4.16, a pIC50 [7] of less than 3.52 and an MIC [1] of 2 µg/mL (≈ 4.83 µM). The MIC [2] was greater than 128 µg/mL, the MIC [3] was 1 µg/mL (≈ 2.41 µM) and the MIC [4] was 1 µg/mL (≈ 2.41 µM). The MIC [5] was 0.5 µg/mL (≈ 1.21 µM).

In the case of `CC(=O)NC[C@H]1CN(c2ccc(/C=C(\Br)c3cccnc3)c(F)c2)C(=O)O1`, the pIC50 [6] was 4.92, the pIC50 [7] was 3.92 and the MIC [1] was 2 µg/mL (≈ 4.61 µM). It also gave an MIC [2] of 8 µg/mL (≈ 18.4 µM), an MIC [3] of 1 µg/mL (≈ 2.3 µM) and an MIC [4] of 1 µg/mL (≈ 2.3 µM). For the same compound, the MIC [5] was 2 µg/mL (≈ 4.61 µM).

`COc1ccncc1/C(Br)=C/c1ccc(N2C[C@H](CNC(C)=O)OC2=O)cc1F` showed an MIC [1] of 2 µg/mL (≈ 4.31 µM), an MIC [2] of 32 µg/mL (≈ 68.9 µM) and an MIC [3] of 4 µg/mL (≈ 8.62 µM). It also gave an MIC [4] of 2 µg/mL (≈ 4.31 µM) and an MIC [5] of 8 µg/mL (≈ 17.2 µM).

`CC(=O)NC[C@H]1CN(c2ccc(/C=C(\F)c3cccc(C#N)c3)c(F)c2)C(=O)O1` showed a pIC50 [6] of less than 3.52, a pIC50 [7] of less than 3.52 and an MIC [1] greater than 128 µg/mL. The MIC [2] was greater than 128 µg/mL, the MIC [3] was 128 µg/mL (≈ 322 µM) and the MIC [4] was 2 µg/mL (≈ 5.03 µM). The MIC [5] was greater than 128 µg/mL.

For `CC(=O)NC[C@H]1CN(c2ccc(/C=C(\F)c3cncnc3)c(F)c2)C(=O)O1`, the pIC50 [7] was 3.32, the MIC [1] was 2 µg/mL (≈ 5.34 µM) and the MIC [2] was 4 µg/mL (≈ 10.7 µM). It also gave an MIC [3] of 1 µg/mL (≈ 2.67 µM), an MIC [4] of 1 µg/mL (≈ 2.67 µM) and an MIC [5] of 2 µg/mL (≈ 5.34 µM).

With `CC(=O)NC[C@H]1CN(c2ccc(/C=C(\Br)c3cccc(C#N)c3)c(F)c2)C(=O)O1` the pIC50 [6] was 4.62, the pIC50 [7] was less than 3.82 and the MIC [1] was 0.125 µg/mL (≈ 0.273 µM). The MIC [2] was 1 µg/mL (≈ 2.18 µM), the MIC [3] was 0.125 µg/mL (≈ 0.273 µM) and the MIC [4] was 0.25 µg/mL (≈ 0.546 µM). The MIC [5] was 0.25 µg/mL (≈ 0.546 µM).

For `CC(=O)NC[C@H]1CN(c2ccc(/C=C(\F)c3cncc(C#N)c3)c(F)c2)C(=O)O1`, the pIC50 [6] was greater than 7.00, the pIC50 [7] was less than 3.52 and the MIC [1] was 1 µg/mL (≈ 2.51 µM). For the same compound, the MIC [2] was 4 µg/mL (≈ 10 µM), the MIC [3] was 0.5 µg/mL (≈ 1.26 µM) and the MIC [4] was no more than 0.125 µg/mL. It also gave an MIC [5] of 1 µg/mL (≈ 2.51 µM).

In the case of `CC(=O)NC[C@H]1CN(c2ccc(/C=C(\F)c3cccnc3)c(F)c2)C(=O)O1`, the pIC50 [6] was 5.80, the pIC50 [7] was 4.01 and the MIC [1] was 1 µg/mL (≈ 2.68 µM). For the same compound, the MIC [2] was 8 µg/mL (≈ 21.4 µM), the MIC [3] was 0.25 µg/mL (≈ 0.67 µM) and the MIC [4] was 0.5 µg/mL (≈ 1.34 µM). It also gave an MIC [5] of 4 µg/mL (≈ 10.7 µM).

`CC(=O)NC[C@H]1CN(c2ccc(/C=C(\Br)c3cccc(CO)c3)c(F)c2)C(=O)O1` gave a pIC50 [6] of 5.10, a pIC50 [7] of less than 3.82 and an MIC [1] of 0.5 µg/mL (≈ 1.08 µM). The MIC [2] was 4 µg/mL (≈ 8.63 µM), the MIC [3] was 1 µg/mL (≈ 2.16 µM) and the MIC [4] was 1 µg/mL (≈ 2.16 µM). For the same compound, the MIC [5] was 2 µg/mL (≈ 4.32 µM).

`CC(=O)NC[C@H]1CN(c2ccc(/C=C(\Br)c3cncc(C#N)c3)c(F)c2)C(=O)O1` gave a pIC50 [6] of 5.89, a pIC50 [7] of less than 3.52 and an MIC [1] of less than 0.125 µg/mL. For the same compound, the MIC [2] was 2 µg/mL (≈ 4.35 µM), the MIC [3] was 0.25 µg/mL (≈ 0.544 µM) and the MIC [4] was no more than 0.125 µg/mL. It also gave an MIC [5] of 1 µg/mL (≈ 2.18 µM).

`CC(=O)NC[C@H]1CN(c2ccc(/C=C(\Br)c3ccccc3)c(F)c2)C(=O)O1` was tested, and the pIC50 [6] was less than 3.52, the pIC50 [7] was greater than 5.03 and the MIC [1] was 16 µg/mL (≈ 36.9 µM). It also gave an MIC [2] of 128 µg/mL (≈ 295 µM), an MIC [3] of 16 µg/mL (≈ 36.9 µM) and an MIC [4] of 2 µg/mL (≈ 4.62 µM). It also gave an MIC [5] of 16 µg/mL (≈ 36.9 µM).

`CC(=O)NC[C@H]1CN(c2ccc(N3CCOCC3)c(F)c2)C(=O)O1` [LINEZOLID] showed a pIC50 [6] of 4.92, a pIC50 [8] of 4.77 and an MIC [1] of 2 µg/mL (≈ 5.93 µM). It also gave an MIC [2] of 4 µg/mL (≈ 11.9 µM) and an MIC [3] of 1 µg/mL (≈ 2.96 µM).

Reference: ChEMBL document CHEMBL1134857, “The synthesis and biological evaluation of a novel series of antimicrobials of the oxazolidinone class” (Bioorg Med Chem Lett, 2002)
